Results taken from ChEMBL document CHEMBL4382232, “Grayanane Diterpenoid Glucosides from the Leaves of Rhododendron micranthum and Their Bioactivities Evaluation” (2018).
Calls of active or inactive are those of the source. The rule behind the calls is not given here.

Columns and labels:
A549 = assay: Cytotoxicity against human A549 cells at 40 uM after 48 hrs by MTT assay; format: functional, cell-based
[1] = target: T1, Tyrosine-protein phosphatase non-receptor type 1 (Homo sapiens) (UniProt P18031); assay: Inhibition of recombinant human PTP1B at 40 uM using pNPP as substrate preincubated for 10 mins followed by substrate addition and measured after 30 mins at 5 mins time interval for 30 mins
T1 sequence (whole entry): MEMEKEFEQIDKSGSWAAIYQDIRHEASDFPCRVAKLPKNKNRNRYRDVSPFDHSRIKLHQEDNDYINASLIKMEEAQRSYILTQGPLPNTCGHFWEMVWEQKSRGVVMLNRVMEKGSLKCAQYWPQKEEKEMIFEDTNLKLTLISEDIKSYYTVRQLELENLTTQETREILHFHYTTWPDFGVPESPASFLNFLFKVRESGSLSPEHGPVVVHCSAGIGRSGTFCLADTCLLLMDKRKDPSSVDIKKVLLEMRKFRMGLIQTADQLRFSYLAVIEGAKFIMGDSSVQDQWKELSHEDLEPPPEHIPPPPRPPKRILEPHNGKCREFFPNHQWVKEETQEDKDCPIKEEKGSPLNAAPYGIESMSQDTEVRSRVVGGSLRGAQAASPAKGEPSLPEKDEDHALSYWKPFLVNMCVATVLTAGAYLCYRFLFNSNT

RAW264.7 = assay: Anti-inflammatory activity in mouse RAW264.7 cells assessed as inhibition of LPS-induced NO production at 40 uM; format: functional, cell-based
SMMC-7721 = assay: Cytotoxicity against human SMMC7721 cells at 40 uM after 48 hrs by MTT assay; format: functional, cell-based
HL-60 = assay: Cytotoxicity against human HL60 cells at 40 uM after 48 hrs by MTT assay; format: functional, cell-based
MCF7 = assay: Cytotoxicity against human MCF7 cells at 40 uM after 48 hrs by MTT assay; format: functional, cell-based
SW480 = assay: Cytotoxicity against human SW480 cells at 40 uM after 48 hrs by MTT assay; format: functional, cell-based
Mus musculus = assay: Antinociceptive activity in Kunming mouse model of acetic-acid-induced writhing assessed as inhibition of writhing numbers at 5 mg/kg measured for 30 mins relative to control; format: functional; conditions: for inhibition in vivo at 5 mg/kg: 0.5 h
Method in brief: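 Acetic-acid-induced writhing model in Kunming mice (10 per group); doses 0.2, 1.0 and 5.0 mg/kg; vehicle-treated and morphine positive-control groups; inhibition of writhing relative to vehicle; mean ± SEM; one-way ANOVA with Bonferroni test. Animal work approved by institutional ethics committee.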

Row | Compound | inhibition [1] | Activity (A549) | inhibition (RAW264.7) | Activity (SMMC-7721) | Activity (HL-60) | Activity (MCF7) | Activity (SW480) | inhibition in vivo at 5 mg/kg (Mus musculus) | inhibition (Mus musculus)
1 | C=C1[C@H]2C[C@H](O)C(C)(C)[C@]2(O)CC[C@@]23C[C@@H](CC[C@@H]12)[C@](C)(O[C@@H]1O[C@H](CO)[C@@H](O)[C@H](O)[C@H]1O)C3 | inactive | inactive | inactive | inactive | inactive | inactive | inactive | – | inactive
2 | C=C1[C@@H]2CC[C@@H]3C[C@@]2(C[C@@H](O)[C@@]2(O)[C@H]1C[C@@H](O[C@@H]1O[C@H](CO)[C@@H](O)[C@H](O)[C@H]1O)C2(C)C)C[C@@]3(C)O | inactive | inactive | inactive | inactive | inactive | inactive | inactive | – | Active
3 | C=C1[C@H]2C[C@H](O[C@@H]3O[C@H](CO)[C@@H](O)[C@H](O)[C@H]3O)C(C)(C)[C@]2(O)CC[C@@]23C[C@@](O)(CC[C@@H]12)[C@](C)(O)C3 | inactive | inactive | inactive | inactive | inactive | inactive | inactive | – | –
4 | C=C1[C@H]2C[C@H](O)C(C)(C)[C@@]2(O)[C@H](O)C[C@@]23C[C@@H](CC[C@@H]12)[C@](C)(O[C@@H]1O[C@H](CO)[C@@H](O)[C@H](O)[C@H]1O)C3 | inactive | inactive | inactive | inactive | inactive | inactive | inactive | – | Active
5 | C=C1[C@@H]2CC[C@H]3C(C)=C[C@]2(C[C@@H](O)[C@@]2(O)[C@H]1C[C@H](O[C@@H]1O[C@H](CO)[C@@H](O)[C@H](O)[C@H]1O)C2(C)C)[C@@H]3O | inactive | inactive | inactive | inactive | inactive | inactive | inactive | 50% | –
6 | C=C1[C@@H]2CC[C@@H]3C[C@@]2(C[C@@H](O)[C@@]2(O)[C@H]1C[C@H](O)C2(C)C)C[C@@]3(C)O[C@@H]1O[C@H](CO)[C@@H](O)[C@H](O)[C@H]1O | inactive | inactive | inactive | inactive | inactive | inactive | inactive | > 50% | –
7 | C[C@H]1[C@@H]2C[C@H](O[C@@H]3O[C@H](CO)[C@@H](O)[C@H](O)[C@H]3O)C(C)(C)[C@]23O[C@]12CC[C@@H]1C[C@@]2(C[C@H]3O)C[C@@]1(C)O | inactive | inactive | inactive | inactive | inactive | inactive | inactive | – | Active
8 | C=C1[C@H]2C[C@H](O[C@@H]3O[C@H](CO)[C@@H](O)[C@H](O)[C@H]3O)C(C)(C)[C@@]2(O)[C@H](O)C[C@@]23C[C@@H](CC[C@@H]12)[C@](C)(O)C3 | inactive | inactive | inactive | inactive | inactive | inactive | inactive | – | inactive
9 | C=C1[C@H]2C[C@H](O)C(C)(C)[C@]2(O)CC[C@@]23C[C@@](O)(CC[C@@H]12)[C@](C)(O[C@@H]1O[C@H](CO)[C@@H](O)[C@H](O)[C@H]1O)C3 | inactive | inactive | inactive | inactive | inactive | inactive | inactive | – | Active
10 | C=C1[C@@H]2CC[C@@H]3C[C@]2(C=C3C)C[C@@H](O)[C@@]2(O)[C@H]1C[C@H](O[C@@H]1O[C@H](CO)[C@@H](O)[C@H](O)[C@H]1O)C2(C)C | inactive | inactive | inactive | inactive | inactive | inactive | inactive | – | –

Further lines, with some results ahead:

Row | inhibition [1] | Compound | Activity (A549) | inhibition (RAW264.7) | Activity (SMMC-7721) | Activity (HL-60) | Activity (MCF7) | Activity (SW480) | inhibition in vivo at 5 mg/kg (Mus musculus) | inhibition (Mus musculus)
11 | inactive | C=C1[C@@H]2CC[C@@H]3[C@@H](O)[C@@]2(C[C@@H](O)[C@@]2(O)[C@H]1C[C@H](O[C@@H]1O[C@H](CO)[C@@H](O)[C@H](O)[C@H]1O)C2(C)C)C[C@@]3(C)O | inactive | inactive | inactive | inactive | inactive | inactive | > 50% | –
12 | inactive | CC1(C)[C@@H](O[C@@H]2O[C@H](CO)[C@@H](O)[C@H](O)[C@H]2O)C[C@H]2[C@](C)(O)[C@@H]3CC[C@@H]4[C@@H](O)[C@@]3(C[C@@H](O)[C@@]21O)C[C@@]4(C)O | inactive | inactive | inactive | inactive | inactive | inactive | > 50% | –
13 | inactive | C=C1[C@@H]2CC[C@@H]3C[C@]2(C[C@@]3(C)O)[C@H](O)[C@@H](O)[C@@]2(O)[C@H]1C[C@H](O[C@@H]1O[C@H](CO)[C@@H](O)[C@H](O)[C@H]1O)C2(C)C | inactive | inactive | inactive | inactive | inactive | inactive | – | –
14 | inactive | CC1=C2CC[C@@H]3[C@@H](O)[C@@]2(C[C@@H](O)[C@@]2(O)[C@H]1C[C@H](O[C@@H]1O[C@H](CO)[C@@H](O)[C@H](O)[C@H]1O)C2(C)C)C[C@@]3(C)O | inactive | inactive | inactive | inactive | inactive | inactive | > 50% | –
15 | inactive | C=C1[C@@H]2CC[C@@H]3[C@@H](OC(C)=O)[C@@]2(C[C@@H](O)[C@@]2(O)[C@H]1C[C@H](O[C@@H]1O[C@H](CO)[C@@H](O)[C@H](O)[C@H]1O)C2(C)C)C[C@@]3(C)O | inactive | inactive | inactive | inactive | inactive | inactive | – | Active
16 | inactive | C=C1[C@@H]2CC[C@@H]3[C@@H](OC(C)=O)[C@@]2(C[C@@H](O)[C@@]2(O)[C@H]1C[C@H](O)C2(C)C)C[C@@]3(C)O[C@@H]1O[C@H](CO)[C@@H](O)[C@H](O)[C@H]1O | inactive | inactive | inactive | inactive | inactive | inactive | > 50% | –
17 | inactive | CC(=O)O[C@@H]1[C@H]2CC[C@H]3[C@@](C)(O)[C@@H]4C[C@H](O[C@@H]5O[C@H](CO)[C@@H](O)[C@H](O)[C@H]5O)C(C)(C)[C@@]4(O)[C@H](O)C[C@@]13C[C@@]2(C)O | inactive | inactive | inactive | inactive | inactive | inactive | – | inactive
18 | inactive | C=C1[C@@H]2CC[C@@H]3C[C@@]2(C[C@@H](O)[C@@]2(O)[C@H]1C[C@H](O[C@@H]1O[C@H](CO)[C@@H](O)[C@H](O)[C@H]1O)C2(C)C)C[C@@]3(C)O | inactive | inactive | inactive | inactive | inactive | inactive | – | Active
